# Measured values as given in paper PMC2913441 (Chemical biology & drug design, 2010).
# Legend:
# Format in all cases: binding
# Mdm2 [1] = target: T1, Mdm2 (Homo sapiens, UniProt Q00987); assay: Interaction with Mdm2; details: result in words; assay not stated
# Target sequence in this assay (Q00987 whole entry): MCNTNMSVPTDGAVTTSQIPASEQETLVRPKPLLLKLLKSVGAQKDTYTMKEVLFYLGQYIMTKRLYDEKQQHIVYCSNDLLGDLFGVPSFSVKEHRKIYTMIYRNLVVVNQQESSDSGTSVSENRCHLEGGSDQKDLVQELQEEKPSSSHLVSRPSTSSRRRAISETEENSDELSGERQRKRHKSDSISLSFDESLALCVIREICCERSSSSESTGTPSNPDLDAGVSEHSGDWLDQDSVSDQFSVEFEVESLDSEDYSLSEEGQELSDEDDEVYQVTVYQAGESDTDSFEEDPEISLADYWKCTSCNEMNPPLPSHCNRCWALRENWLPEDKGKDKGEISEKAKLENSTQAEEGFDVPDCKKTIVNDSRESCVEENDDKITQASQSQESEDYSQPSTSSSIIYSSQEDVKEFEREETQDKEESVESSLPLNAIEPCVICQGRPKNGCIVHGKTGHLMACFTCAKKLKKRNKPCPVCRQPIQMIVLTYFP
# Mdm2 [2] = target: T1, Mdm2; assay: Fluorescence polarization; details: read-out: inhibition constant (Ki) of Mdm2; FP assay, competition with p53-like peptide
# Summary of the method: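 Competitive fluorescence polarization assay: a fluorescent p53-like peptide is bound to recombinant Mdm2 and displaced by the test compound across a range of concentrations, giving dose–response curves. The binding constant and inhibition curves were fitted to derive Ki.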
# Target sequence in this assay (Q00987 1-118): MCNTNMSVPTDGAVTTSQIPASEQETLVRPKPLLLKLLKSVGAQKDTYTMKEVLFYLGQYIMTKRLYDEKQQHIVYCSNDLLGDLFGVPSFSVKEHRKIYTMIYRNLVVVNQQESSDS
# Mdm2/p53 complex = Mdm2/p53 complex (Homo sapiens, UniProt Q00987); assay: NMR-based antagonist induced dissociation assay; details: read-out: dissociation constant (Kd) of the compound-Mdm2 interaction; AIDA-NMR; 14 μM Mdm2/p53 complex mixed with compound in 1:1 molar ratio
# Summary of the method: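 Variant of antagonist-induced dissociation NMR (SEI-AIDA). The preformed Mdm2/p53 complex (14 μM) is mixed with the test compound at a 1:1 molar ratio. The amount of p53 released from the complex is estimated from the 1D spectrum. The Kd of the Mdm2–compound interaction is then calculated from the released fraction.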
# Mdm2/p53 complex, sequence (Q00987 1-118, one chain of several): as the sequence (Q00987 1-118) above
smiles,measurement,setting,value
"Cc1cc(C)c(NC(=O)C2C(=O)Nc3sc4c(c3C(=O)N2Cc2ccc(Cl)cc2)CCCC4)c(C)c1 (centres unmarked) [5a-6, 3,4,6,7,8,9-Hexahydro-3-(N-mesityl)-carboxamide-4-(4-chlorobenzyl)-1H-benzothieno-[2,3-e]-1,4-diazepine-2,5-dione]",interaction with Mdm2,Mdm2 [1],weak interaction
"O=C(NCc1ccccc1)C1C(=O)Nc2sc3c(c2C(=O)N1Cc1ccc(Cl)cc1)CCCC3 (centres unmarked) [5a-7, 3,4,6,7,8,9-Hexahydro-3-(N-benzyl)-carboxamide-4-(4-chlorobenzyl)-1H-benzothieno-[2,3-e]-1,4-diazepine-2,5-dione]",Ki,Mdm2 [2],40 µM
same,Kd,Mdm2/p53 complex,30 ± 20 µM
"O=C(NCc1ccc(Cl)c(Cl)c1)C1C(=O)Nc2sc3c(c2C(=O)N1Cc1ccc(Cl)cc1)CCCC3 (centres unmarked) [5a-8, 3,4,6,7,8,9-Hexahydro-3-(N-3,4-dichlorobenzyl)-carboxamide-4-(4-chlorobenzyl)-1H-benzothieno-[2,3-e]-1,4-diazepine-2,5-dione]",Ki,Mdm2 [2],45 µM
same,Kd,Mdm2/p53 complex,10 ± 6 µM
